Results: article PMC5381633 (Genome Biology and Evolution, 2017)

Experiments:
L. erinacea LXRα = target: T1, L. erinacea LXRα (Leucoraja erinacea, UniProt A0A1S6EKM1); assay: GAL4-LBD chimeric receptor luciferase transactivation assay in COS-1 cells; format: cell-based; conditions: all tested concentrations, P < 0.001
T1 sequence (A0A1S6EKM1 181-451): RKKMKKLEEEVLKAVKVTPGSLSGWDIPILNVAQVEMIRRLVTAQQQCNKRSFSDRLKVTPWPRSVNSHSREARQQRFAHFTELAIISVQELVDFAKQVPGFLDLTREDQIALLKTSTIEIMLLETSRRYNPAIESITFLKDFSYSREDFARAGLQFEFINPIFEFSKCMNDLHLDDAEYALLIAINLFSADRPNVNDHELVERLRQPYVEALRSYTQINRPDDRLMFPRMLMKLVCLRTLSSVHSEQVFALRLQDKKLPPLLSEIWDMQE
Procedure, shortened: (§1)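 The receptor's ligand-binding domain plus hinge was fused to the GAL4 DBD in pBIND. COS-1 cells were seeded 24 h before lipofection with 500 ng receptor plasmid and 1,000 ng GAL4UAS-luc2P reporter. After 5 h, medium became phenol red-free DMEM/10% charcoal-stripped FBS with compound in DMSO (oxysterols 10^1–10^5.5 nM). Dual-luciferase was read 24 h post-transfection, in triplicate over three experiments, as mean ± SE. EC50 came from sigmoidal dose–response curves. Normalized fold activation was compared by one-way ANOVA/Holm–Sidak.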

L. erinacea LXRβ = target: T2, L. erinacea LXRβ (Leucoraja erinacea, UniProt A0A1S6EKM5); assay: as above; format: cell-based; conditions: all tested concentrations, P < 0.001
T2 sequence (A0A1S6EKM5 2-271): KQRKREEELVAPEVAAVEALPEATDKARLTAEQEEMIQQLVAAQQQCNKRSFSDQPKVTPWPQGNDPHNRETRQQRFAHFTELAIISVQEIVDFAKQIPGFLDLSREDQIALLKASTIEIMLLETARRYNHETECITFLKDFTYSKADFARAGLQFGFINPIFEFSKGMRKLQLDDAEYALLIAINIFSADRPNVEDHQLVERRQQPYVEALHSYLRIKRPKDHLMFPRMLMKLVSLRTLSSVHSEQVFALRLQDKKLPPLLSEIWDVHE
Procedure, shortened: as §1

L. japonicum LXR = target: T3, L. japonicum LXR (Lethenteron camtschaticum, UniProt A0A1S6EKM6); assay: as above; format: cell-based
T3 sequence (A0A1S6EKM6 89-387): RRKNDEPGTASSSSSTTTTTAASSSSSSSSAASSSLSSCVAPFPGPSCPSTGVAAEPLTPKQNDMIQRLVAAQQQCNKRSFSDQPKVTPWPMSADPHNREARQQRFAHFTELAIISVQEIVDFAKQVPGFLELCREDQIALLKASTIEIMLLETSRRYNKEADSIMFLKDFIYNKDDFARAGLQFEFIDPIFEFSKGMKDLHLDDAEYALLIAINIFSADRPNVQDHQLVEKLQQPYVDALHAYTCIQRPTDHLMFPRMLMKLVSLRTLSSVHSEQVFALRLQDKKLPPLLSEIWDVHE
Procedure, shortened: as §1

LXRα = conditions: human and mouse LXRs; ref Reschly et al. 2008; cited from earlier work
LXRβ = conditions: human and mouse LXRs; ref Reschly et al. 2008; cited from earlier work
tunicate LXR = conditions: ref Reschly et al. 2008; cited from earlier work
B. lanceolatum LXR = target: T4, B. lanceolatum LXR (Branchiostoma lanceolatum, UniProt A0A8J9ZB24); assay: GAL4-LBD chimeric receptor luciferase transactivation assay in COS-1 cells; format: cell-based
T4 sequence (A0A8J9ZB24 168-437): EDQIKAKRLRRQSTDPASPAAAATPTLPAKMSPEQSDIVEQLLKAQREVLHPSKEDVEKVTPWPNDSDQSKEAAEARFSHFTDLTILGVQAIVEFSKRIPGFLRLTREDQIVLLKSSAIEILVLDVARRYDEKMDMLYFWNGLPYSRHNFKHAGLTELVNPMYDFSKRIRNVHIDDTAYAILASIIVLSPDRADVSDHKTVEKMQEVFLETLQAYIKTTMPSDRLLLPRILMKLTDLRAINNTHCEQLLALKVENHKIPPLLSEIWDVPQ
Procedure, shortened: as §1

transcriptional activation of lamprey LXR (in words) (L. japonicum LXR) | SMILES | activation of LXRα (in words) (LXRα) | activation of LXRβ (in words) (LXRβ) | activation of tunicate LXR (in words) (tunicate LXR) | other results
significant activations | O=S(=O)(c1ccccc1)N(CC(F)(F)F)c1ccc(C(O)(C(F)(F)F)C(F)(F)F)cc1 [T0901317] |  |  |  | agonistic response, little skate LXRα (in words) (L. erinacea LXRα): significant activations; agonistic response, little skate LXRβ (in words) (L. erinacea LXRβ): significant activations
 | O=Cc1c2[nH]c3ccccc3c2cc2[nH]c3ccccc3c12 [6-Formylindolo(3,2-b)carbazole] |  |  | strongly activated | 
strongly induced | CC(C)[C@@H](O)CC[C@@H](C)[C@H]1CC[C@H]2[C@@H]3CC=C4C[C@@H](O)CC[C@]4(C)[C@H]3CC[C@]12C [24-HC, 24(S)-hydroxycholesterol] | robustly activated | robustly activated |  | transcriptional activation of amphioxus LXR (in words) (B. lanceolatum LXR): residually, but significantly, activated
 | C[C@]12CC[C@@H](O)C[C@@H]1CC[C@@H]1[C@@H]2CC[C@]2(C)C=CC[C@@H]12 [androstenol] |  |  | induced | 
 | C[C@@]12CCC[C@H]1[C@@H]1CC[C@H]3C[C@@H](O)CC[C@]3(C)[C@H]1CC2 [androstanol] |  |  | induced | 
strongly induced | C[C@H](CC[C@@H]1OC1(C)C)[C@H]1CC[C@H]2[C@@H]3CC=C4C[C@@H](O)CC[C@]4(C)[C@H]3CC[C@]12C [24,25-EC, 24(S),25-epoxycholesterol] | robustly activated | robustly activated |  | 

SMILES | transcriptional activation of lamprey LXR (in words) (L. japonicum LXR) | activation of LXRα (in words) (LXRα) | activation of LXRβ (in words) (LXRβ) | activation of tunicate LXR (in words) (tunicate LXR) | other results
C[C@H](CCCC(C)(C)O)[C@H]1CC[C@H]2[C@@H]3CC=C4C[C@@H](O)CC[C@]4(C)[C@H]3CC[C@]12C [25-HC, 25-hydroxycholesterol] | prominent and statistically significant (P < 0.001), yet only at higher concentrations | lower transcriptional responses | lower transcriptional responses |  | 
